Reference: PubChem BioAssay
Results filed as inconclusive are left out.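 How the source made its calls, unless noted: active means growth inhibition above 25% in both replicates, a cutoff set 3 SD above the mean; inconclusive means above 25% in only one replicate; inactive means the rest.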

Assays:
[1] = S. cerevisiae growth inhibition in permissive medium (OD615), pilot counter-assay for S. cerevisiae lifespan shortening project, permissive growth control (AID 705); conditions: OD615, 24 h, at 10 µM, active compounds read high
Procedure, shortened: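 System – S. cerevisiae with engineered DeaD lifespan system · Buffer or medium – SC raffinose/galactose permissive medium · Schedule – cells pre-grown 4 h, then 24 h compound exposure, 30 °C humidified · Technique – culture turbidity as optical density at 615 nm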

[2] = S. cerevisiae growth inhibition in restrictive medium, OD615, pilot screen, restrictive growth control, yeast lifespan reduction project (AID 706;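 active means growth inhibition above a set limit, 3 SD over mean compound inhibition, in both replicates, cut at about 43% in these data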;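 further: modified DeaD lifespan yeast strain shifted to restrictive glucose medium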); conditions: OD615, 48 h, at 10 µM, active compounds read high
Procedure, shortened: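 Material: engineered S. cerevisiae DeaD strain / Medium: glucose-based CSMM-D restrictive medium / Compound: single dose of 10 µM compound final, 0.25% DMSO / Timing: 4 h pre-incubation, 48 h exposure at 30 °C / Technique: OD615 absorbance reading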

[3] = doxorubicin toxicity protection in MRP-1 cells – H69AR cells, CellTiter-Glo, duplicate, MRP-1 activator project, pilot screen (AID 807;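 active means viability increase at or above a cutoff of the median across tested compounds plus 3 SD, cut at about 8.5% in these data, passing the limit was not always enough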;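 further: compound pretreatment 18-22 h then 72 h combined with doxorubicin; 0% = doxorubicin alone and 100% = vehicle without doxorubicin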); conditions: H69AR viability with doxorubicin, CellTiter-Glo luminescence; at 10 µM; active compounds read high
[4] = viability of PTEN-null HCT116 cells – cell-based, HCT116 clonal line, CellTiter-Glo, pilot screen (AID 824;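 active means viability at or below 27.92% in each of two runs, the all-compound median minus 4 SD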;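 further: 0% = 20 µM Hyamine control and 100% = vehicle cell control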); conditions: HCT116 PTEN-deleted viability, 60 h, at 10 µM, active compounds read low
[5] = RAM pathway blockade in budding yeast – dse1pr::URA3 reporter, 5-FOA selection, pilot screen (AID 869;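 active means inhibition over a set limit, the all-compound mean plus 3 SD, in both replicate runs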;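 further: 0% = DMSO wells with no growth and 100% = 10 µM 1-NA-PP1 with full growth; RAM network block rescues cells from 5-FOA so hits raise OD615 growth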); conditions: S. cerevisiae dse1pr::URA3 5-FOA growth, OD615, 2 d; at 10 µM; active compounds read high; strain carries analog-sensitive mutant Cbk1 kinase
[6] = RAM signaling pathway blockade in yeast – S. cerevisiae, Pdr1DBD-CYC8 efflux-inhibited sensitized strain, primary screen (AID 1298;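 active means RAM network inhibition above 8.4% in each of two replicates, 3 SD over the compound average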;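 further: 0% = DMSO untreated cells without growth and 100% = 10 µM 1-NA-PP1 full growth; higher means more yeast growth rescued from 5-FOA killing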); conditions: S. cerevisiae cbk1-as DSE1-URA3 strain, 5-FOA growth OD615, 2 d; at 50 µM; active compounds read high
[7] = viability of HCT116 without oncogenic beta-catenin – human colon tumor cells, pilot screen (AID 823;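 active means cell viability at or below a set limit in both duplicate runs, the limit being the all-compound median minus 4 SD, cut at about 23% in these data, passing the limit was not always enough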;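 further: 0% = wells killed by 20 µM Hyamine and 100% = untreated DMSO cell wells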); conditions: HCT116 beta-catenin knockout viability, CellTiter-Glo, 60 h; at 10 µM; active compounds read low

Cc1cc2nc3c(c(=O)n2[nH]1)CCCC3
inactive: growth inhibition [1] -6.41% | growth inhibition [2] 0.415% | viability increase [3] -1.07% | viability [4] 105% | inhibition [5] 1.09% | RAM network inhibition [6] -0.25%

c1ccc(-n2nnnc2-n2ccnc2)cc1
inactive: growth inhibition [1] 3.38% | growth inhibition [2] 1.55% | viability increase [3] -0.62% | viability [4] 109% | inhibition [5] 0.76% | RAM network inhibition [6] 0.92%

COc1ccc(Cl)cc1N1C(=O)C2CCCN2C1c1ccc(F)c(F)c1 (centres undefined)
inactive: growth inhibition [1] -5.22% | growth inhibition [2] -6.92% | viability [7] 98.1% | viability [4] 92.7% | inhibition [5] 1.33% | RAM network inhibition [6] 6.15%

CCOC(=O)C1=C(C)N=c2s/c(=C\c3ccncc3)c(=O)n2C1c1ccc2c(c1)OCO2 (centres undefined)
inactive: growth inhibition [1] -12% | growth inhibition [2] 23.8% | viability increase [3] -7.87% | inhibition [5] 3.46% | RAM network inhibition [6] 8.86%

COc1cc(C(=O)N2CCN(c3ccc(C)cc3C)CC2)cc(OC)c1OC
inactive: growth inhibition [1] -4.88% | growth inhibition [2] 2.84% | viability increase [3] -5% | inhibition [5] 0.135% | RAM network inhibition [6] 4.77%

CCn1c(=O)c(=O)[nH]c2cc(C(=O)NC3CCCc4ccccc43)ccc21 (centres undefined)
inactive: growth inhibition [1] -2.89% | growth inhibition [2] -5.91% | viability increase [3] -5.19% | inhibition [5] 1.7% | RAM network inhibition [6] 3.67%

Cn1c(C(=O)NC2CCCCCC2)cc2c(=O)n(C)c3ccccc3c21
inactive: growth inhibition [1] 1.31% | growth inhibition [2] -8.3% | viability increase [3] -6.4% | inhibition [5] 1.1% | RAM network inhibition [6] 2.31%

CCN1CCN(c2cc(C)c3cc(NC(=O)c4ccc(Br)o4)ccc3n2)CC1
inactive: growth inhibition [1] -8.91% | growth inhibition [2] -15.6% | viability increase [3] -8.37% | inhibition [5] 1.75% | RAM network inhibition [6] 0.84%

COc1cccc(C(=O)Nc2nnc(-c3ccc(Cl)cc3)o2)c1
inactive: growth inhibition [1] 2.17% | growth inhibition [2] 2.42% | viability increase [3] -3.33% | inhibition [5] 1.6% | RAM network inhibition [6] -1.16%

O=C(Nc1nnc(-c2cccs2)o1)c1cccc(Oc2ccccc2)c1
inactive: growth inhibition [1] 16.2% | growth inhibition [2] 24.4% | viability increase [3] -6.06% | inhibition [5] 1.83% | RAM network inhibition [6] 2.76%

CCOc1ccc(-c2cc(CCCC(=O)Nc3cccc(OC)c3)no2)cc1
inactive: growth inhibition [1] -6.04% | growth inhibition [2] 3.52% | viability increase [3] -5.12% | inhibition [5] 3.28% | RAM network inhibition [6] 0.05%

O=C(O)c1cccc(N2C(=O)C3CC=C(Cl)CC3C2=O)c1 (centres undefined)
inactive: growth inhibition [1] -4.4% | growth inhibition [2] -10.2% | viability [7] 95.6% | viability [4] 92.4% | inhibition [5] 1.16% | RAM network inhibition [6] 3.38%

CCNc1nc(-c2ccc(Cl)cc2)cs1
inactive: growth inhibition [1] 1.33% | growth inhibition [2] 0.05% | viability increase [3] -1.74% | viability [4] 84.4% | inhibition [5] -0.24% | RAM network inhibition [6] -0.26%

Cc1ccccc1CN1C(=O)C(O)(CC(=O)c2ccncc2)c2ccccc21 (centres undefined)
inactive: growth inhibition [1] -11.4% | growth inhibition [2] -5.55% | viability increase [3] -5.61% | inhibition [5] 1.28% | RAM network inhibition [6] 5.38%

O=C(CCS(=O)(=O)c1ccccc1)Nc1nc2c(s1)CCCC2
inactive: growth inhibition [1] -16.6% | growth inhibition [2] -17.7% | viability increase [3] -8.89% | inhibition [5] 0.495% | RAM network inhibition [6] 3.5%

COc1ccc(NC(=O)NCCCN2CCN(c3cc(C)ccc3C)CC2)cc1
inactive: growth inhibition [1] -11.2% | growth inhibition [2] -19.5% | viability increase [3] -6.14% | inhibition [5] 0.485% | RAM network inhibition [6] 2.1%

O=C(CSc1nc(-c2ccco2)cc(C(F)(F)F)n1)Nc1ccc(C(=O)N2CCCCC2)cc1
inactive: growth inhibition [1] 0.645% | growth inhibition [2] -0.65% | viability increase [3] -2.87% | inhibition [5] 1.97% | RAM network inhibition [6] 3.42%

Cn1nc(-c2ccc(Cl)cc2)c2cc(C(=O)NCCN3CCOCC3)sc21
inactive: growth inhibition [1] -4.46% | growth inhibition [2] -5.2% | viability increase [3] -7.41% | inhibition [5] 0.45% | RAM network inhibition [6] -1.47%

c1coc(CNc2c3c(nc4ccccc24)CCC3)c1
inactive: growth inhibition [1] -9.23% | growth inhibition [2] -0.365% | viability increase [3] -5.72% | inhibition [5] -0.205% | RAM network inhibition [6] 0.83%

Cc1nc(N2CCN(Cc3ccc4c(c3)OCO4)CC2)c2oc3ccccc3c2n1
inactive: growth inhibition [1] -0.195% | growth inhibition [2] -1.24% | viability increase [3] -4.93% | inhibition [5] 2% | RAM network inhibition [6] 4.68%

NC(=O)CNC1CC(=O)N(CCc2ccccc2)C1=O (centres undefined)
inactive: growth inhibition [1] 2.06% | growth inhibition [2] 4.79% | viability increase [3] -2.49% | viability [4] 98.5% | inhibition [5] 0.77% | RAM network inhibition [6] 1.69%

N#Cc1nc(COc2cccc(Cl)c2)oc1N1CCCC1
inactive: growth inhibition [1] 4.94% | growth inhibition [2] 11.2% | viability [7] 82.7% | viability [4] 82.7% | inhibition [5] -0.7% | RAM network inhibition [6] 0.47%

CC1=C(C(=O)OCc2ccc3c(c2)OCO3)C(c2ccccc2)NC(=O)N1 (centres undefined)
inactive: growth inhibition [1] -12% | growth inhibition [2] -9.41% | viability increase [3] -4.88% | inhibition [5] 1.81% | RAM network inhibition [6] 2.03%

Cc1cccc(C2CC(c3ccccc3)Nc3ncnn32)c1 (centres undefined)
inactive: growth inhibition [1] 3.16% | growth inhibition [2] 13.8% | viability [7] 91.9% | viability [4] 93.8% | inhibition [5] 1.7% | RAM network inhibition [6] 0.37%

CCOc1ccc(-n2c(SCC(=O)Nc3cc(C)on3)nc3c([nH]c4ccccc43)c2=O)cc1
inactive: growth inhibition [1] -16.7% | growth inhibition [2] -15.4% | viability increase [3] -6.08% | viability [4] 55.3% | inhibition [5] 0.94% | RAM network inhibition [6] 5.59%

O=C(CSc1oc(-c2ccc(F)cc2)nc1S(=O)(=O)c1ccc(F)cc1)NCC1CCCO1 (centres undefined)
inactive: growth inhibition [1] -8.11% | growth inhibition [2] -3.3% | viability increase [3] -7.22% | inhibition [5] 1.05% | RAM network inhibition [6] 6.87%

O=C(Nc1nnc(-c2cccs2)o1)c1cccc(F)c1
inactive: growth inhibition [1] -18.7% | growth inhibition [2] 9.29% | viability increase [3] -1.42% | inhibition [5] 0.745% | RAM network inhibition [6] 3.47%

Cc1cc(NS(=O)(=O)c2ccccc2)cc(Cl)c1O
inactive: growth inhibition [1] -22.9% | growth inhibition [2] 2.72% | viability increase [3] -2.8% | viability [4] 86.2% | inhibition [5] 1.4% | RAM network inhibition [6] 2.58%

CC(C)Cn1c(SCC#N)nc2ccccc2c1=O
inactive: growth inhibition [1] -0.35% | growth inhibition [2] -14.3% | viability increase [3] -1.74% | viability [4] 88% | inhibition [5] 1.18% | RAM network inhibition [6] 5.88%

CCc1ccc(NC(=O)Cn2c(=O)oc3cc(S(=O)(=O)N4CCOCC4)ccc32)cc1
inactive: growth inhibition [1] -11% | growth inhibition [2] -13.3% | viability [7] 99.8% | viability [4] 89.2% | inhibition [5] 1.83% | RAM network inhibition [6] 8.19%

Cc1cc(N2CCN(S(=O)(=O)c3ccc(Cl)cc3)CC2)c2ccccc2n1
inactive: growth inhibition [1] -3.2% | growth inhibition [2] -2.46% | viability increase [3] -2.62% | inhibition [5] -0.15% | RAM network inhibition [6] 2.74%

CSc1nc(N2CCN(CCO)CC2)c2sc3nc(-c4ccco4)c4c(c3c2n1)CCC4
inactive: growth inhibition [1] -5.56% | growth inhibition [2] -10.7% | viability increase [3] -8.19% | inhibition [5] -1.67% | RAM network inhibition [6] -2.9%

COc1ccc(S(=O)(=O)Cc2ccc(C(=O)N3CCN(c4ccc(Cl)cc4)CC3)o2)cc1
inactive: growth inhibition [1] 2.93% | growth inhibition [2] -3.86% | viability increase [3] -4.86% | inhibition [5] 0.375% | RAM network inhibition [6] 6.31%

Cc1cccc(N2CCN(C(=O)c3cc4c(=O)n(C)c5ccccc5c4n3C)CC2)c1C
inactive: growth inhibition [1] -7.02% | growth inhibition [2] -6.91% | viability [7] 61.1% | viability [4] 65.5% | inhibition [5] 3.12% | RAM network inhibition [6] 1.49%

CSc1nc2c(cnn2-c2ccc(C)c(C)c2)c(=O)[nH]1
inactive: growth inhibition [1] 3.89% | growth inhibition [2] 1.82% | viability increase [3] -8.82% | inhibition [5] 2.08% | RAM network inhibition [6] 0.57%

Nc1ccc(O)c(-c2nc3ccccc3s2)c1
inactive: growth inhibition [1] 2.32% | growth inhibition [2] 5.73% | viability increase [3] -7.28% | viability [4] 32.6% | inhibition [5] 2.77% | RAM network inhibition [6] 1.92%

OC(COc1ccc(C2C=CCC2)cc1)CN1CCCCC1 (centres undefined)
inactive: growth inhibition [1] 0.36% | growth inhibition [2] -8.12% | viability increase [3] -4.7% | inhibition [5] 1.75% | RAM network inhibition [6] 3.83%

CN1C(=O)C(O)(CC(=O)c2ccccn2)c2cc(Br)ccc21 (centres undefined)
inactive: growth inhibition [1] -0.08% | growth inhibition [2] 6.53% | viability increase [3] -7.14% | inhibition [5] 0.9% | RAM network inhibition [6] 3.11%

COc1ccccc1C(=O)C(O)c1ccccc1OC (centres undefined)
inactive: growth inhibition [1] -8.34% | growth inhibition [2] 0.335% | viability increase [3] 0.03% | viability [4] 94.4% | inhibition [5] 0.755% | RAM network inhibition [6] 5.17%

O=C1N=C(c2ccccc2)C(c2ccccc2)N1 (centres undefined)
inactive: growth inhibition [1] -9.57% | growth inhibition [2] 0.595% | viability increase [3] -3.35% | viability [4] 90.8% | inhibition [5] 1.23% | RAM network inhibition [6] 1.06%

Cc1cccc(-n2ncc3c(N4CC(C)CC(C)C4)ncnc32)c1 (centres undefined)
inactive: growth inhibition [1] -1.33% | growth inhibition [2] -3.92% | viability [7] 59.9% | viability [4] 78.1% | inhibition [5] 1.74% | RAM network inhibition [6] 6.19%

O=C(CCc1ccccc1)Nc1nnc(-c2ccc3c(c2)CCCC3)o1
inactive: growth inhibition [1] -1.89% | growth inhibition [2] 11.3% | viability [7] 53.6% | viability [4] 72.1% | inhibition [5] 0.09% | RAM network inhibition [6] 5.06%

Cc1ccc(-c2nn3c(C)nnc3s2)cc1NC(=O)c1ccc(Br)o1
inactive: growth inhibition [1] 4.25% | viability increase [3] -3.03% | viability [7] 105% | viability [4] 93% | inhibition [5] 3% | RAM network inhibition [6] 8.4%
